According to ChEMBL document CHEMBL4304827, “Design, synthesis and evaluation of structurally diverse chrysin-chromene-spirooxindole hybrids as anticancer agents” (Bioorg Med Chem, 2019):
pIC50: −log10 of the molar value. Active and inactive are the calls of the source.

Experiments:
A549 [1] = assay: Antimigratory activity in human A549 cells assessed as reduction in wound healing incubated for 36 hrs by wound healing assay; type: functional, cell-based
How it was run: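 Confluent A549 monolayers, seeded at 1 × 10^5 cells/well, were scratched with a pipette tip. Medium was replaced with medium containing various concentrations and cells were incubated 36 h. Migration area was measured by microscopy and expressed as a percentage of control (control = 100%). Mean ± SD, ≥3 independent experiments.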

A549 [2] = assay: Antiproliferative activity against human A549 cells assessed as reduction in cell proliferation incubated for 48 hrs by MTT assay; type: functional, cell-based; settings: A549, 48 h
How it was run: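 Log-phase cells were plated at 5 × 10^3/well in RPMI-1640 with 10% FBS and cultured 24 h. Compounds were added at graded concentrations (DMSO <0.1%) for 48 h. MTT (5 mg/mL) was added for about 4 h, formazan was dissolved in DMSO and A490 was read. IC50 was calculated from ≥3 independent experiments and reported as mean ± SD. Chrysin served as positive control.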

A549 [3] = assay: Inhibition of colony formation in human A549 cells cultured in plate assessed as decrease in size and number of colonies formed incubated for 10 days by crystal violet staining based fluorescence microscopy; type: functional, cell-based
How it was run: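 Log-phase A549 cells were seeded at 1 × 10^3/well and cultured 24 h. Medium containing various concentrations was added and cells were grown 10 days. Colonies were fixed in 4% paraformaldehyde for 30 min, stained with 0.1% crystal violet and imaged by microscopy. Colony percentage was calculated relative to control colonies. Mean ± SD, ≥3 experiments.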

A549 [4] = assay: Inhibition of colony formation in human A549 cells culture in 0.3% RPMI-1640 medium agar assessed as decrease in size and number of colonies formed incubated for 20 days by NBT staining based assay; type: functional, cell-based
How it was run: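 A549 cells at 1 × 10^5 cells/mL were treated with various concentrations in 0.3% medium-agar layered over 0.6% medium-agar. Cultures were kept at 37 °C and 5% CO2. Methods give 14 days; the figure legend gives 20 days. Colonies were stained with 1.5 mg/mL NBT and counted as a percentage of control. Mean ± SD, ≥3 experiments.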

A549 [5] = assay: Induction of apoptosis in human A549 cells assessed as morphological changes by measuring rounded cells with weak adhesion incubated for 24 hrs; type: functional, cell-based
How it was run: (§1)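 A549 cells were plated at 3 × 10^5/well and cultured 12 h, then exposed to various concentrations for 24 h. Morphology was observed by microscopy. AO-EB stain (1 mg/mL each, in PBS) was applied for 10 min at room temperature in the dark. Harvested cells were stained with PI for 15 min at room temperature in the dark, then washed. Both stains were examined by fluorescence microscopy.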

A549 [6] = assay: Induction of apoptosis in human A549 cells assessed as chromatin shrinkage and apoptotic body formation at higher concentrations incubated for 24 hrs by AO-EB staining based fluorescence microscopy; type: functional, cell-based; how it was run: as §1
A549 [7] = assay: Induction of apoptosis in human A549 cells assessed as viable cells at 5 uM incubated for 24 hrs by annexin V FITC and PI staining based flow cytometry (reference value: 95.7%); type: functional; settings: A549, 24 h, read-out: Activity
A549 [8] = assay: Induction of apoptosis in human A549 cells assessed as early apoptotic cells at 5 uM incubated for 24 hrs by annexin V FITC and PI staining based flow cytometry (reference value: 0.53%); type: functional
A549 [9] = assay: Induction of apoptosis in human A549 cells assessed as late apoptotic cells at 50 uM incubated for 24 hrs by annexin V FITC and PI staining based flow cytometry (reference value: 1.32%); type: functional
A549 [10] = assay: Induction of apoptosis in human A549 cells assessed as necrotic cells at 5 uM incubated for 24 hrs by annexin V FITC and PI staining based flow cytometry (reference value: 2.43%); type: functional
A549 [11] = assay: Induction of apoptosis in human A549 cells assessed as necrotic cells at 50 uM incubated for 24 hrs by annexin V FITC and PI staining based flow cytometry (reference value: 2.43%); type: functional
A549 [12] = assay: Induction of apoptosis in human A549 cells assessed as downregulation of Bcl2 protein expression incubated for 24 hrs by Western blot analysis; type: functional, cell-based
How it was run: (§2)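 A549 cells were treated with various concentrations for 24 h and lysed in RIPA buffer with 1 mM PMSF. Protein (20 μg) was resolved on 8-12% SDS-PAGE and transferred to PVDF. Membranes were blocked in 5% milk and probed with primary antibodies overnight at 4 °C, then with anti-rabbit secondary. Bands were quantified by densitometry. Mean ± SD, ≥3 experiments.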

A549 [13] = assay: Induction of apoptosis in human A549 cells assessed as downregulation of Akt protein expression incubated for 24 hrs by Western blot analysis; type: functional, cell-based; how it was run: as §2
A549 [14] = assay: Induction of apoptosis in human A549 cells assessed as downregulation of 5-Lox protein expression incubated for 24 hrs by Western blot analysis; type: functional, cell-based; how it was run: as §2
A549 [15] = assay: Induction of apoptosis in human A549 cells assessed as downregulation of MDM2 protein expression incubated for 24 hrs by Western blot analysis; type: functional, cell-based; how it was run: as §2
A549 [16] = assay: Induction of apoptosis in human A549 cells assessed as upregulation of Cyt c protein expression incubated for 24 hrs by Western blot analysis; type: functional, cell-based; how it was run: as §2
A549 [17] = assay: Antimigratory activity in human A549 cells assessed as reduction in cell migration incubated for 36 hrs by transwell migration assay; type: functional, cell-based
How it was run: (§3)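 Cells were suspended at 1 × 10^4/mL in RPMI-1640 with 1% FBS and seeded in the upper chamber. For the invasion assay the upper chamber was coated with Matrigel. The lower chamber held medium with 10% FBS. Compound was given at various concentrations for 36 h. Membranes were methanol-fixed and stained with 0.1% crystal violet. Cells on the lower side were counted relative to control (100%). Mean ± SD, ≥3 experiments.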

A549 [18] = assay: Antimigratory activity in human A549 cells assessed as reduction in cell invasion incubated for 36 hrs by matrigel transwell migration assay; type: functional, cell-based; how it was run: as §3
A549 [19] = assay: Induction of apoptosis in human A549 cells assessed as downregulation of 5-Lox protein expression at 10 uM by Western blot analysis; type: functional, cell-based; settings: TDE = time-dependent effect
How it was run: as §2, with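 “exposed to 10 μM” for “treated with various concentrations”, “different times” for “24 h”, “separated” for “resolved”, “incubated” for “probed”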

A549 [20] = assay: Induction of apoptosis in human A549 cells assessed as upregulation of Cyt c protein expression at 10 uM by Western blot analysis; type: functional, cell-based; settings: TDE = time-dependent effect
How it was run: as §2, with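 “exposed to 10 μM” for “treated with various concentrations”, “different times” for “24 h”, “separated” for “resolved”, “incubated” for “probed”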

A549 [21] = assay: Induction of apoptosis in human A549 cells assessed as upregulation of p53 protein expression at 10 uM by Western blot analysis; type: functional, cell-based; settings: TDE = time-dependent effect
How it was run: as §2, with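 “exposed to 10 μM” for “treated with various concentrations”, “different times” for “24 h”, “separated” for “resolved”, “incubated” for “probed”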

A549 [22] = assay: Induction of apoptosis in human A549 cells assessed as upregulation of p21 protein expression at 10 uM by Western blot analysis; type: functional, cell-based; settings: TDE = time-dependent effect
How it was run: as §2, with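 “exposed to 10 μM” for “treated with various concentrations”, “different times” for “24 h”, “separated” for “resolved”, “incubated” for “probed”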

CN1C(=O)C2(C(C#N)=C(N)Oc3cc4oc(-c5ccccc5)cc(=O)c4c(O)c32)c2cc(Br)ccc21 (configuration not stated)
24.8%: Activity (A549 [9])
85%: viability at 5 µM (A549 [7])
6.53%: Activity (A549 [8])
5.50: pIC50 (A549 [2])
active: inhibition (A549 [1]) Dose-dependent effect | inhibition (A549 [3]) Dose-dependent effect | inhibition (A549 [4]) Dose-dependent effect | Activity (A549 [5]) Dose-dependent effect | Activity (A549 [6]) | inhibition (A549 [12]) Dose-dependent effect | inhibition (A549 [13]) Dose-dependent effect | inhibition (A549 [14]) Dose-dependent effect | inhibition (A549 [15]) Dose-dependent effect | Activity (A549 [16]) Dose-dependent effect | inhibition (A549 [17]) Dose-dependent effect | inhibition (A549 [18]) Dose-dependent effect | inhibition (A549 [19]) Tde | Activity (A549 [20]) Tde | Activity (A549 [21]) Tde | Activity (A549 [22]) Tde
0.732%: Activity (A549 [10])
6.11%: Activity (A549 [11])
